Data from ChEMBL document CHEMBL1122008, “Lipophilic 5'-(alkyl phosphate) esters of 1-beta-D-arabinofuranosylcytosine and its N4-acyl and 2,2'-anhydro-3'-O-acyl derivatives as potential prodrugs” (1982).

How the values were obtained:
Assay type in all cases: functional
Mus musculus [1] = experiment: Antitumor activity against L1210 leukemia in mice (Average 7-day weight change) at the dose of 468 mg/kg
In short: (§1)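 Male B6D2F1J mice, groups of five to nine, inoculated ip with 10^5 L1210 cells on day 0. Drug treatment started day 1 on qd×5 or q4d(2,6) schedule. Vehicles: ara-C in sterile water; the n-butyl phosphate ester in 0.05 M pH 7.4 potassium phosphate buffer; others as suspensions in 0.4% Tween 80/0.5% low-density CMC/0.9% benzyl alcohol/0.9% saline. Mice weighed days 1 and 7; 7-day weight change given as g/mouse and %.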

Mus musculus [2] = experiment: Antitumor activity against L1210 leukemia in mice (Average 7-day weight change) at the dose of 117 mg/kg; in short: as §1
Mus musculus [3] = experiment: Antitumor activity against L1210/ara-C leukemia in mice (Average 7-day weight change) at the dose of 117 mg/kg
In short: (§2)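 Male B6D2F1J mice (5–9 per group) were given 10^5 L1210/ara-C cells i.p. on day 0, with treatment from day 1 on qd×5 or q4d(2,6). Vehicles were sterile water, pH 7.4 0.05 M phosphate buffer, or a Tween 80/CMC/benzyl alcohol saline suspension. Weights were taken on days 1 and 7; change is expressed in g/mouse and as a percentage.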

Mus musculus [4] = experiment: Antitumor activity against L1210 leukemia in mice (Percent increase in life span.) at the dose of 234 mg/kg (mice surviving 20 or more days)
In short: (§3)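 Male B6D2F1J mice, groups of 5–9, inoculated ip with 10^5 L1210 cells on day 0. Dosing starts day 1 on a qd×5 or q4d(2,6) schedule. Vehicles are sterile water, pH 7.4 0.05 M potassium phosphate buffer, or 0.4% Tween 80/0.5% CMC/0.9% benzyl alcohol/0.9% saline. %ILS = (T/C − 1)×100 from median survival. Weights taken days 1 and 7.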

Mus musculus [5] = experiment: Antitumor activity against L1210 leukemia in mice (Average weight per mouse on day 1.) at the dose of 117 mg/kg
In short: (§4)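 Male B6D2F1J mice (5–9 per group) received 10^5 L1210 cells i.p. on day 0 and drug from day 1, given qd×5 or q4d(2,6). Vehicles were sterile water, 0.05 M potassium phosphate pH 7.4, or 0.4% Tween 80/0.5% CMC/0.9% benzyl alcohol/0.9% saline. Read-out is average body weight per mouse (g) on day 1.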

Mus musculus [6] = experiment: Antitumor activity against L1210 leukemia in mice (Percent increase in life span.) at the dose of 117 mg/kg; in short: as §3
Mus musculus [7] = experiment: Antitumor activity against L1210 leukemia in mice (Average weight per mouse on day 1.) at the dose of 468 mg/kg; in short: as §4
Mus musculus [8] = experiment: Antitumor activity against L1210/ara-C leukemia in mice (Average 7-day weight change (%)) at the dose of 468 mg/kg; in short: as §2
Mus musculus [9] = experiment: Antitumor activity against L1210/ara-C leukemia in mice (Percent increase in life span.) at the dose of 468 mg/kg
In short: (§5)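 Same protocol as the L1210 assay, but with 10^5 kinase-deficient L1210/ara-C cells inoculated ip into male B6D2F1J mice (groups of 5–9) on day 0. Treatment begins day 1, qd×5 or q4d(2,6). %ILS = (T/C − 1)×100 using median survival times of treated and control groups. Body weight recorded days 1 and 7.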

Mus musculus [10] = experiment: Antitumor activity against L1210/ara-C leukemia in mice (Percent increase in life span.) at the dose of 117 mg/kg; in short: as §5
Mus musculus [11] = experiment: Antitumor activity against L1210 leukemia in mice (Average 7-day weight change (%)) at the dose of 234 mg/kg; in short: as §1
Mus musculus [12] = experiment: Antitumor activity against L1210 leukemia in mice (Average 7-day weight change (%)) at the dose of 117 mg/kg; in short: as §1
Mus musculus [13] = experiment: Antitumor activity against L1210/ara-C leukemia in mice (Average 7-day weight change (%)) at the dose of 234 mg/kg; in short: as §2
Mus musculus [14] = experiment: Antitumor activity against L1210 leukemia in mice (Average 7-day weight change) at the dose of 234 mg/kg; in short: as §1
Mus musculus [15] = experiment: Antitumor activity against L1210/ara-C leukemia in mice (Average weight per mouse on day 1.) at the dose of 117 mg/kg
In short: (§6)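 Male B6D2F1J mice, groups of 5–9, inoculated ip with 10^5 L1210/ara-C cells on day 0. Dosing began day 1 on a qd×5 or q4d(2,6) schedule. Ara-C was given in sterile water, the n-butyl phosphate ester in 0.05 M pH 7.4 potassium phosphate buffer, and others as suspensions in 0.4% Tween 80/0.5% CMC/0.9% benzyl alcohol/0.9% saline. Mice were weighed on days 1 and 7; 7-day change given in g and %.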

Mus musculus [16] = experiment: Antitumor activity against L1210/ara-C leukemia in mice (Average 7-day weight change (%)) at the dose of 117 mg/kg; in short: as §2
Mus musculus [17] = experiment: Antitumor activity against L1210 leukemia in mice (Average 7-day weight change (%)) at the dose of 468 mg/kg; in short: as §1
Mus musculus [18] = experiment: Antitumor activity against L1210 leukemia in mice (Average weight per mouse on day 1.) at the dose of 234 mg/kg; in short: as §4
Mus musculus [19] = experiment: Antitumor activity against L1210 leukemia in mice (Percent increase in life span.) at the dose of 468 mg/kg (mice surviving 20 or more days); in short: as §3
Mus musculus [20] = experiment: Antitumor activity against L1210/ara-C leukemia in mice (Average 7-day weight change) at the dose of 234 mg/kg; in short: as §2
Mus musculus [21] = experiment: Antitumor activity against L1210/ara-C leukemia in mice (Average weight per mouse on day 1.) at the dose of 468 mg/kg; in short: as §6
Mus musculus [22] = experiment: Antitumor activity against L1210/ara-C leukemia in mice (Average weight per mouse on day 1.) at the dose of 234 mg/kg; in short: as §6
Mus musculus [23] = experiment: Antitumor activity against L1210/ara-C leukemia in mice (Percent increase in life span.) at the dose of 234 mg/kg; in short: as §5
Mus musculus [24] = experiment: Antitumor activity against L1210/ara-C leukemia in mice (Average 7-day weight change) at the dose of 468 mg/kg; in short: as §2

CCCCCCCCCCCCCCCC(=O)O[C@H]1[C@@H]2Oc3nc(=N)ccn3[C@@H]2O[C@@H]1COP(=O)(O)OCC
Weight change (Mus musculus [1]): -3.8 g mouse-1 | Weight change (Mus musculus [2]): -1.6 g mouse-1 | Weight change (Mus musculus [3]): 2 g mouse-1 | ILS at 234 mg/kg (Mus musculus [4]): 138% | Average weight (Mus musculus [5]): 24.4 g mouse-1 | ILS at 117 mg/kg (Mus musculus [6]): 75% | Average weight (Mus musculus [7]): 23.6 g mouse-1 | Weight change (Mus musculus [8]): -20% | ILS at 468 mg/kg (Mus musculus [9]): -13% | ILS at 117 mg/kg (Mus musculus [10]): 0% | Weight change (Mus musculus [11]): -11% | Weight change (Mus musculus [12]): -7% | Weight change (Mus musculus [13]): 1% | Weight change (Mus musculus [14]): -2.6 g mouse-1 | Average weight (Mus musculus [15]): 22.4 g mouse-1 | Weight change (Mus musculus [16]): 9% | Weight change (Mus musculus [17]): -16% | Average weight (Mus musculus [18]): 24.2 g mouse-1 | ILS at 468 mg/kg (Mus musculus [19]): 100% | Weight change (Mus musculus [20]): 0.2 g mouse-1 | Average weight (Mus musculus [21]): 22 g mouse-1 | Average weight (Mus musculus [22]): 21.4 g mouse-1 | ILS at 234 mg/kg (Mus musculus [23]): 0% | Weight change (Mus musculus [24]): -2.4 g mouse-1
